{"source": "ChEMBL document CHEMBL4811254", "about": "“Beyond Basicity: Discovery of Nonbasic DENV-2 Protease Inhibitors with Potent Activity in Cell Culture” (J Med Chem, 2021)", "key": {"[1]": {"molecular_target": "Genome polyprotein (dengue virus type 2) (UniProt P29990)", "test": "Inhibition of NS2B-NS3 protease in DENV2proHeLa system assessed as inhibition of luciferase signal at 12.5 uM incubated for 24 hrs by luciferase reporter gene assay", "type": "cell-based", "details": "HeLa", "in_short": "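Stable DENV2proHeLa cells seeded at 2 × 10⁴/well and dosed immediately, then incubated 24 h at 37 °C. Cells lysed 15 min at room temperature. Luciferase read with coelenterazine (2.75 μM in PBS) injection, luminescence 5 s. Triplicates; percent inhibition calculated relative to untreated control; background from cell-free wells.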"}, "[2]": {"molecular_target": "Genome polyprotein (dengue virus type 2, UniProt P29990)", "test": "Inhibition of NS2B-NS3 protease in DENV2proHeLa system assessed as inhibition of luciferase signal incubated for 24 hrs by luciferase reporter gene assay", "type": "cell-based, HeLa", "in_short": "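HeLa cells stably carrying the reporter system, 2 × 10⁴ per well, given inhibitor at seeding and held 24 h at 37 °C. Cells lysed 15 min at room temperature. Luciferase read for 5 s after injecting coelenterazine (2.75 μM in PBS). Triplicate wells per concentration; percent inhibition taken against untreated cells. EC50/EC90 from 4-parameter dose-response fit, background from cell-free wells subtracted.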"}, "[3]": {"test": "Cytotoxicity against human HeLa cells assessed as reduction in cell viability incubated for 24 hrs by CellTiter-Blue assay", "type": "cell-based", "in_short": "(§1)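 Viability by CellTiter-Blue in HeLa or Huh-7 cells exposed to compound dilutions. Plates run in parallel with the reporter assay (HeLa) or the virus titer assay (Huh-7).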"}, "[4]": {"molecular_target": "Prothrombin (Homo sapiens) (UniProt P00734)", "test": "Inhibition of thrombin in human plasma using Boc-Val-Pro-Arg-AMC as substrate at 25 uM preincubated with enzyme for 15 mins followed by substrate addition and measured for 15 mins by fluorimetric assay", "type": "cell-free", "details": "time 30.0 min"}, "[5]": {"molecular_target": "Trypsin (Homo sapiens) (UniProt P07477+P07478+P35030)", "test": "Inhibition of trypsin (unknown origin) using Boc-Val-Pro-Arg-AMC as substrate at 50 uM preincubated with enzyme for 15 mins followed by substrate addition and measured for 15 mins by fluorimetric assay", "type": "protein assay", "details": "time 30.0 min"}, "[6]": {"tested_on": "dengue virus type 2", "test": "Antiviral activity against DENV2 infected in human Huh7 cells assessed as reduction in virus titer in cell supernatant by measuring inhibition of plaque formation using VeroE6 cells at 10 uM preincubated with viral infected Huh7 cells for 48 hrs and measured following infection of VeroE6 cells with supernatants for 7 days by plaque assay based crystal violet staining analysis", "type": "functional", "details": "Huh-7, 216 h, time 9 day"}, "[7]": {"test": "Passive membrane permeability of the compound in phosphate buffered saline at 200 uM incubated for 5 hrs by PAMPA assay based HPLC analysis", "type": "ADME", "details": "pampa, 5 h, 200 µM", "in_short": "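Precoated trilayer PAMPA, 5 h incubation. Acceptor and donor concentrations measured after 5 h. Permeability and mass retention calculated by a literature method.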"}, "[8]": {"tested_on": "Huh-7", "test": "Cytotoxicity against human Huh-7 cells assessed as reduction in cell viability at 10 uM incubated for 48 hrs by CellTiter-Blue assay", "type": "cell-based", "details": "huh-7, 48 h", "in_short": "as §1"}}, "note": "The source made the active and inactive calls. How the calls were made is not given here.", "data": [{"smiles": "CCCCCC(=O)N[C@H](C(=O)NCc1ccc(C(N)=O)cc1)c1ccc(OCc2ccccc2)cc1", "values": [{"measurement": "inhibition", "setting": "[1]", "value": 66, "unit": "%"}, {"measurement": "EC50", "setting": "[2]", "value": 6.3, "unit": "µM"}, {"measurement": "CC50 at 24 h", "setting": "[3]", "value": "> 100", "unit": "µM"}, {"measurement": "inhibition", "setting": "[4]", "value": "inactive"}, {"measurement": "inhibition", "setting": "[5]", "value": "inactive"}, {"measurement": "inhibition at 10 µM", "setting": "[6]", "value": 34, "unit": "%"}, {"measurement": "permeability", "setting": "[7]", "value": "Impermeable"}, {"measurement": "Activity", "setting": "[8]", "value": "< 20", "unit": "%"}]}]}
